According to ChEMBL document CHEMBL3525971 (Drug Metab Dispos, 2011):

Columns and labels:
[1] = Drug excretion in castrated pig urine assessed as fraction of the dose excreted at 0.2 mg/kg, iv measured during 6 hrs sampling by UPLC-tandem mass spectrometry; format: ADME, organism-based, Sus scrofa; design: dose 0.2 mg/kg, route intravenous; details: male, read-out: Drug excretion
[2] = Tmax in castrated pig plasma withdrawn from femoral vein at 0.8 mg/kg administered as intrajejunal dose 20 mins after ketoconazole administration by UPLC-tandem mass spectrometry; format: ADME, organism-based, Sus scrofa; design: dose 0.8 mg/kg; details: male
Method in brief: (§1)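 Portal, hepatic and femoral vein plasma sampled over 6 h and assayed by UPLC-MS/MS. Tmax read directly from the profiles. Terminal t1/2 calculated as ln2/λz by non- or compartmental analysis; values below LLOQ after Cmax excluded.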

[3] = AUC (0 to 6 hrs) in castrated pig plasma withdrawn from hepatic vein at 0.8 mg/kg administered as intrajejunal dose 20 mins after ketoconazole administration by UPLC-tandem mass spectrometry; format: ADME, organism-based, Sus scrofa; design: time < 6 hr, dose 0.8 mg/kg; details: male
Method in brief: (§2)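 Where ketoconazole was co-dosed, it was given at 10 mg/kg at the same jejunal site 20 min before. Plasma protein-precipitated with acetonitrile and analysed by UPLC-MS/MS (finasteride-d9). AUC0-6h, Cmax and t1/2 (ln2/λz) were derived by non- or compartmental analysis.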

Sus scrofa [4] = test: Absorption rate constant in castrated pig plasma withdrawn from portal vein at 0.8 mg/kg administered as intrajejunal dose by UPLC-tandem mass spectrometry; format: ADME, organism-based; design: dose 0.8 mg/kg; details: in vivo, other
[5] = Fraction unbound in pig plasma; format: ADME, cell-free, Sus scrofa
Method in brief: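 Femoral-vein plasma drawn at 30 and 300 min. […] Unbound and total plasma concentrations measured by HPLC-UV at 210 nm after precipitation and solid-phase extraction, with testosterone as internal standard. Calibration range 0.003-1 µM; fraction unbound taken as Cu/Cp.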

[6] = Total plasma clearance in human; format: ADME, organism-based
[7] = AUC (0 to 6 hrs) in castrated pig plasma withdrawn from hepatic vein at 0.8 mg/kg administered as intrajejunal dose by UPLC-tandem mass spectrometry; format: ADME, organism-based, Sus scrofa; design: time < 6 hr, dose 0.8 mg/kg; details: male; method in brief: as §2
[8] = Biliary excretion in castrated pig assessed as fraction of the dose excreted at 0.8 mg/kg administered as intrajejunal dose 20 mins after ketoconazole administration measured during 6 hrs sampling by UPLC-tandem mass spectrometry; format: ADME, organism-based, Sus scrofa; design: dose 0.8 mg/kg; details: male, bile, read-out: Drug excretion
[9] = Cmax in castrated pig bile at 0.8 mg/kg administered as intrajejunal dose 20 mins after ketoconazole administration by UPLC-tandem mass spectrometry; format: ADME, organism-based, Sus scrofa; design: dose 0.8 mg/kg; details: male
[10] = Tmax in castrated pig plasma withdrawn from femoral vein at 0.8 mg/kg administered as intrajejunal dose by UPLC-tandem mass spectrometry; format: ADME, organism-based, Sus scrofa; design: dose 0.8 mg/kg; details: male; method in brief: as §1
[11] = Renal clearance in castrated pig at 0.8 mg/kg, administered as intrajejunal dose by UPLC-tandem mass spectrometry; format: ADME, organism-based, Sus scrofa, Kidney; design: dose 0.8 mg/kg; details: male, in vivo
Method in brief: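 Urine collected 0-360 min into a closed bag, weighed and frozen at -20°C. […] Doses: iv 0.2 mg/kg bolus via central vein catheter (n=3), or ij 0.8 mg/kg alone or 20 min after ij ketoconazole 10 mg/kg (n=5). Renal clearance derived from the amount excreted in urine over 0-6 h.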

[12] = Biliary excretion in castrated pig assessed as unchanged drug level at 0.8 mg/kg administered as intrajejunal dose measured during 6 hrs sampling by UPLC-tandem mass spectrometry; format: ADME, organism-based, Sus scrofa, Bile; design: dose 0.8 mg/kg; details: in vivo, other
[13] = Apparent biliary clearance in castrated pig at 0.8 mg/kg administered as intrajejunal dose by UPLC-tandem mass spectrometry; format: ADME, organism-based, Sus scrofa, Bile; design: dose 0.8 mg/kg; details: in vivo, other
[14] = Cmax in castrated pig plasma withdrawn from hepatic vein at 0.8 mg/kg administered as intrajejunal dose by UPLC-tandem mass spectrometry; format: ADME, organism-based, Sus scrofa; design: dose 0.8 mg/kg; details: male; method in brief: as §2
[15] = AUC (0 to 6 hrs) in castrated pig bile at 0.8 mg/kg administered as intrajejunal dose by UPLC-tandem mass spectrometry; format: ADME, organism-based, Sus scrofa; design: time < 6 hr, dose 0.8 mg/kg; details: male
[16] = Cmax in castrated pig plasma withdrawn from femoral vein at 0.8 mg/kg administered as intrajejunal dose by UPLC-tandem mass spectrometry; format: ADME, organism-based, Sus scrofa; design: dose 0.8 mg/kg; details: male; method in brief: as §2
Sus scrofa [17] = test: Absorption rate constant in castrated pig plasma withdrawn from femoral vein at 0.8 mg/kg administered as intrajejunal dose 20 mins after ketoconazole administration by UPLC-tandem mass spectrometry; format: ADME, organism-based; design: dose 0.8 mg/kg; details: in vivo, other
[18] = AUC (0 to 6 hrs) in castrated pig plasma withdrawn from femoral vein at 0.8 mg/kg administered as intrajejunal dose by UPLC-tandem mass spectrometry; format: ADME, organism-based, Sus scrofa; design: time < 6 hr, dose 0.8 mg/kg; details: male; method in brief: as §2
[19] = Biliary excretion in castrated pig assessed as unchanged drug level at 0.8 mg/kg administered as intrajejunal dose 20 mins after ketoconazole administration measured during 6 hrs sampling by UPLC-tandem mass spectrometry; format: ADME, organism-based, Sus scrofa, Bile; design: dose 0.8 mg/kg; details: in vivo, other
[20] = Total plasma clearance in castrated pig at 0.2 mg/kg, iv by UPLC-tandem mass spectrometry; format: ADME, organism-based, Sus scrofa; design: dose 0.2 mg/kg, route intravenous; details: male
Method in brief: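 Femoral plasma assayed over 0-6 h by UPLC-MS/MS. CL calculated as dose/AUCVF,0-6h; Vss calculated as MRT × CL, with MRT = AUMC0-6h/AUC0-6h.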

Plasma = test: Drug metabolism in castrated pig plasma withdrawn from portal vein assessed as omega-hydroxy finasteride metabolite formation by UPLC-tandem mass spectrometry; format: ADME, cell-free, Sus scrofa
Method in brief: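 Plasma sampled 0-6 h from portal, hepatic and femoral veins. Analysed by acetonitrile precipitation with finasteride-d9 internal standard, then UPLC-MS/MS in SRM mode, m/z 389.41 → 271.94 for the ω-hydroxy metabolite.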

[21] = Apparent biliary clearance in castrated pig at 0.2 mg/kg, iv by UPLC-tandem mass spectrometry; format: ADME, organism-based, Sus scrofa, Bile; design: dose 0.2 mg/kg, route intravenous; details: in vivo
[22] = Ratio of AUC in bile to plasma withdrawn from portal vein in castrated pig at 0.2 mg/kg, iv by UPLC-tandem mass spectrometry; format: ADME, organism-based, Sus scrofa; design: dose 0.2 mg/kg, route intravenous; details: male, read-out: Ratio AUC
Method in brief: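 Bile collected 0-6 h and weighed; portal and hepatic vein plasma sampled. Analytes quantified by UPLC-MS/MS (finasteride-d9 internal standard, SRM). Bile AUC divided by plasma AUC for each vein.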

[23] = Apparent biliary clearance in castrated pig at 0.8 mg/kg administered as intrajejunal dose 20 mins after ketoconazole administration by UPLC-tandem mass spectrometry; format: ADME, organism-based, Sus scrofa, Bile; design: dose 0.8 mg/kg; details: in vivo, other
Sus scrofa [24] = test: Absorption rate constant in castrated pig plasma withdrawn from femoral vein at 0.8 mg/kg administered as intrajejunal dose by UPLC-tandem mass spectrometry; format: ADME, organism-based; design: dose 0.8 mg/kg; details: in vivo, other
[25] = AUC (0 to 6 hrs) in castrated pig plasma withdrawn from femoral vein at 0.8 mg/kg administered as intrajejunal dose 20 mins after ketoconazole administration by UPLC-tandem mass spectrometry; format: ADME, organism-based, Sus scrofa; design: time < 6 hr, dose 0.8 mg/kg; details: male; method in brief: as §2
[26] = AUC (0 to 6 hrs) in castrated pig bile at 0.2 mg/kg, iv by UPLC-tandem mass spectrometry; format: ADME, organism-based, Sus scrofa; design: time < 6 hr, dose 0.2 mg/kg, route intravenous; details: male
[27] = AUC (0 to 6 hrs) in castrated pig plasma withdrawn from hepatic vein at 0.2 mg/kg, iv by UPLC-tandem mass spectrometry; format: ADME, organism-based, Sus scrofa; design: time < 6 hr, dose 0.2 mg/kg, route intravenous; details: male; method in brief: as §2
[28] = Ratio of AUC in bile to plasma withdrawn from portal vein in castrated pig at 0.8 mg/kg administered as intrajejunal dose by UPLC-tandem mass spectrometry; format: ADME, organism-based, Sus scrofa; design: dose 0.8 mg/kg; details: male, read-out: Ratio AUC
Method in brief: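 Bile collected 0-6 h and weighed; portal and hepatic vein plasma sampled. UPLC-MS/MS quantification against finasteride-d9 in SRM mode. Bile/plasma AUC ratio calculated per vein.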

[29] = Cmax in castrated pig plasma withdrawn from portal vein at 0.8 mg/kg administered as intrajejunal dose by UPLC-tandem mass spectrometry; format: ADME, organism-based, Sus scrofa; design: dose 0.8 mg/kg; details: male; method in brief: as §2
[30] = Drug excretion in castrated pig urine assessed as unchanged drug level at 0.8 mg/kg administered as intrajejunal dose measured during 6 hrs sampling by UPLC-tandem mass spectrometry; format: ADME, organism-based, Sus scrofa; design: dose 0.8 mg/kg; details: in vivo, other
[31] = Tmax in castrated pig plasma withdrawn from portal vein at 0.8 mg/kg administered as intrajejunal dose 20 mins after ketoconazole administration by UPLC-tandem mass spectrometry; format: ADME, organism-based, Sus scrofa; design: dose 0.8 mg/kg; details: male; method in brief: as §1

## CC(C)(C)NC(=O)[C@H]1CC[C@H]2[C@@H]3CC[C@H]4NC(=O)C=C[C@]4(C)[C@H]3CC[C@]12C [FINASTERIDE]
[1]
  dose excreted at 6 h: 0.12%
[2]
  Tmax: 90 min
[3]
  AUC(0-t) at 6 h: 4.1 µM·h
Sus scrofa [4]
  ka: 19 h⁻¹
[5]
  fraction unbound: 0.17
[6]
  clearance: 3360 mL/day/kg
[7]
  AUC(0-t) at 6 h: 1.6 µM·h
[8]
  dose excreted: 0.18%
[9]
  Cmax: 2000 nM
[10]
  Tmax: 54 min
[11]
  CL renal: 7.2 mL/day/kg
[12]
  Ae: 0.03 µmol
[13]
  CL(app): 13 mL/day/kg
[14]
  Cmax: 1000 nM
[15]
  AUC(0-t) at 6 h: 2.5 µM·h
[16]
  Cmax: 600 nM
Sus scrofa [17]
  ka: 3 h⁻¹
[18]
  AUC(0-t) at 6 h: 1.7 µM·h
[19]
  Ae: 0.09 µmol
[20]
  clearance: 10100 mL/day/kg
Plasma
  Drug metabolism: metabolite_not_detected
[21]
  CL(app): 20.2 mL/day/kg
[22]
  Kp: 0.9
[23]
  CL(app): 14 mL/day/kg
Sus scrofa [24]
  ka: 6 h⁻¹
[25]
  AUC(0-t) at 6 h: 4.4 µM·h
[26]
  AUC(0-t) at 6 h: 1.1 µM·h
[27]
  AUC(0-t) at 6 h: 0.9 µM·h
[28]
  Kp: 0.9
[29]
  Cmax: 2600 nM
[30]
  Ae: 0.01 µmol
[31]
  Tmax: 18 min
